Experimental data gathered from unrelated publications.
Protocols differ between the studies behind these lines.
Target: Interleukin-1 receptor-associated kinase 3 (IRAK3, Homo sapiens, UniProt Q9Y616)
Residues used in one study (Q9Y616 1-596): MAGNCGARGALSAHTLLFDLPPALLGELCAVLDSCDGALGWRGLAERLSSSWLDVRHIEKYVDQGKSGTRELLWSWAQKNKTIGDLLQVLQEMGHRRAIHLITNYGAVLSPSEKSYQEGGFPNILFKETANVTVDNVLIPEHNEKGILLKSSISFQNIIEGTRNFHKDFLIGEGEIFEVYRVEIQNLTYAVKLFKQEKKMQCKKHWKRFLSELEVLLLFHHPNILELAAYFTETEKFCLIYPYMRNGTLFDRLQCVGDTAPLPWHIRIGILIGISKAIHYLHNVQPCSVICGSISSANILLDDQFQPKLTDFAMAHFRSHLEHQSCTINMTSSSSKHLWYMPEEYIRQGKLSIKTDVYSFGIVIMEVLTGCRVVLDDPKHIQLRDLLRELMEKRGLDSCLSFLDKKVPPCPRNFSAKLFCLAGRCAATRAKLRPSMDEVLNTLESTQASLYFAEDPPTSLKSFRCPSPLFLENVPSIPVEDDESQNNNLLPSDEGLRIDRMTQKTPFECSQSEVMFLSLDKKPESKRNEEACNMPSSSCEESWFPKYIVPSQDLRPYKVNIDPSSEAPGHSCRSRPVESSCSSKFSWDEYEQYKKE

Compound | assay | setting | remaining binding [%]
COc1ccnn2ncc(-c3ccnc(N(C)C)n3)c12 | binding | 1 µM | 91
O=C(NCC1CCOCC1)c1n[nH]cc1NC(=O)c1c(F)cccc1F | binding, competition with immobilised ligand | 1 µM | 92
C[C@H](NC(=O)c1cnc2n1[C@](C)(Cc1ccc(C#N)cc1)C(=O)N2c1cc(Cl)c(F)c(Cl)c1)C(=O)NC1(c2ccccn2)CC1 | cell-free assay, competition with immobilised ligand | 1 µM | 100
COc1cnc(Nc2cccc(S(N)(=O)=O)c2)nc1N1CCN(c2ccccc2)C(=O)C1 | binding, competition with immobilised ligand | 1 µM | 100
O=C(c1ccc(Nc2ncc(Cl)c(-c3cc4ccccc4s3)n2)cc1)N1CCC(N2CCCC2)CC1 | binding, competition with immobilised ligand | 1 µM | 6
FC(F)(F)Oc1cccc(-c2cnc3ccc(-c4ccncc4)nn23)c1 | cell-free assay, competition with immobilised ligand | 5 µM | 7.6
CCN1CCN(Cc2ccc(C(=O)Nc3ccc(C)c(Oc4ccc5c(c4)CC(=O)N5)c3)cc2C(F)(F)F)CC1 | binding, competition with immobilised ligand | 1 µM | 100
C[C@@H](c1ccc(-n2cnc3c(N)ncnc32)cc1)N1CCc2nn(C)c(Cc3ccccc3)c2C1=O | binding, competition with immobilised ligand | 0.1 µM | 79
O=C(NCc1ncc(C(F)(F)F)cc1Cl)c1ccc2c(c1)C1(CCS(=O)(=O)CC1)[C@H](C1CC1)N2S(=O)(=O)c1ccc(F)cc1 | cell-free assay, competition with immobilised ligand | 1 µM | 99
F[C@@H]1CCN(c2nccc(-c3cnn4ncccc34)n2)C1 | binding | 1 µM | 100
Cn1nc(C(F)(F)F)cc1-c1cnc(N2CCc3cc(S(=O)(=O)Nc4c(F)cc(Cl)cc4F)cc(N4CCCC4=O)c32)nc1 | cell-free assay, competition with immobilised ligand | 1 µM | 100
O=C(NCCCN1CCOCC1)c1ccc(Nc2ncc(Cl)c(-c3ccc(Cl)s3)n2)cc1 | binding, competition with immobilised ligand | 1 µM | 13
N[C@@H]1CCN(c2nccc(-c3cnn4ncccc34)n2)C1 | binding | 1 µM | 100
O=C1CCc2cc(Nc3cc(OC4CCOCC4)c([N+](=O)[O-])cc3Cl)ccc2N1 | cell-free assay, competition with immobilised ligand | 1 µM | 98
CNC(=O)[C@@H]1CC[C@@H](n2c(-c3ccc4cnccc4c3)nc3ccc(C(=O)NCc4cccc(C(N)=O)c4)cc32)C1 | binding, competition with immobilised ligand | 1 µM | 97
C[C@H]1CCN(c2nccc(-c3cnn4ncccc34)n2)C1 | binding | 1 µM | 52
Cc1cnc(Nc2ccc(C(=O)N3CCC(N4CCCC4)CC3)cc2)nc1-c1cc2ccccc2s1 | binding, competition with immobilised ligand | 1 µM | 5.3
CN(C)c1nccc(-c2cnn3ncccc23)n1 | binding | 1 µM | 100
N#Cc1ccc(Nc2ccc3[nH]c(=O)[nH]c3c2)c(Cl)c1 | cell-free assay, competition with immobilised ligand | 1 µM | 94
c1cnn2ncc(-c3ccnc(N4CCC45COC5)n3)c2c1 | binding | 1 µM | 36
CN(c1ccnc(CNc2nc(Nc3ccc4c(c3)CC(=O)N4)ncc2C(F)(F)F)n1)S(C)(=O)=O | cell-free assay, competition with immobilised ligand | 1 µM | 11
